The source made the active and inactive calls. No cut-off for these calls is given here.
Columns and labels:
[1] = organism: Mus musculus; assay: Antiproliferative activity against mouse AXL-positive Breast cancer cells after 5 days by PrestoBlue assay; format: functional
Method in brief: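 Cell proliferation: AXL+ cells were exposed to 8-point half-log dilutions (0.03–100 μM). Viability was read with PrestoBlue reagent on day 5.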

[2] = target: RAC-alpha serine/threonine-protein kinase (Homo sapiens, UniProt P31749); assay: Inhibition of AKT (unknown origin) using poly [Glu, Try] 4:1 as substrate in presence of [gamma-33P]ATP
Sequence of RAC-alpha serine/threonine-protein kinase (P31749 whole entry): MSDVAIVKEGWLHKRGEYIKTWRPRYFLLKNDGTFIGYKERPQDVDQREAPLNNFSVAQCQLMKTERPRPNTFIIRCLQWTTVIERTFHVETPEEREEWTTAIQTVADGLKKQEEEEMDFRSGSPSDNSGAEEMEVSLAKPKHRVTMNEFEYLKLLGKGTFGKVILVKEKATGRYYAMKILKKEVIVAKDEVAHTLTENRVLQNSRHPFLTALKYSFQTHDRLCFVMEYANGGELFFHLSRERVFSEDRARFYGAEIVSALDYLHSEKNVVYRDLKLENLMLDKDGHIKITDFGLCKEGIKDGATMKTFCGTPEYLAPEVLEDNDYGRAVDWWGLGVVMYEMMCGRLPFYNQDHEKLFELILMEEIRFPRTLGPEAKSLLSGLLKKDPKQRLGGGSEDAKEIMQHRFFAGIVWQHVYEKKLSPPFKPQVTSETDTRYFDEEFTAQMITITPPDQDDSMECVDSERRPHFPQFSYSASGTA
Method in brief: (§1)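 Radiometric assay on recombinant kinase: ³³P incorporation into the kinase substrate was measured and activity was expressed relative to a DMSO control.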

[3] = target: T1, Aurora kinase A (Homo sapiens, UniProt O14965); assay: Inhibition of human partial length Aurora A (E122 to K401 residues) expressed in mammalian expression system using poly [Glu, Try] 4:1 as substrate in presence of [gamma-33P]ATP; method in brief: as §1
T1 sequence (O14965 whole entry): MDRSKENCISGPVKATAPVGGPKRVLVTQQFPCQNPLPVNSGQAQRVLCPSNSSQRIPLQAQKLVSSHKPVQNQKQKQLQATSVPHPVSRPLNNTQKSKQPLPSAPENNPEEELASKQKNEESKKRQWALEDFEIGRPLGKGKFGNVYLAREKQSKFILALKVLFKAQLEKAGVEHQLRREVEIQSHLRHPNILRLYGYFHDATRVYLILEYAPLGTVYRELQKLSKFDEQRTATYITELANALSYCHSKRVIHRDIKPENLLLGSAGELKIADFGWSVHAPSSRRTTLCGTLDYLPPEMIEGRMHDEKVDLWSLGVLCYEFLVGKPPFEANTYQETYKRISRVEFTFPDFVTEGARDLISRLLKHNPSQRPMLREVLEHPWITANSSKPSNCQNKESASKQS

[4] = target: Mast/stem cell growth factor receptor Kit (Homo sapiens, UniProt P10721); assay: Inhibition of wild-type human partial length KIT (I571 to D952 residues) expressed in bacterial expression system using poly [Glu, Try] 4:1 as substrate in presence of [gamma-33P]ATP; method in brief: as §1
Sequence of Mast/stem cell growth factor receptor Kit (P10721 whole entry, the tested form may be a part): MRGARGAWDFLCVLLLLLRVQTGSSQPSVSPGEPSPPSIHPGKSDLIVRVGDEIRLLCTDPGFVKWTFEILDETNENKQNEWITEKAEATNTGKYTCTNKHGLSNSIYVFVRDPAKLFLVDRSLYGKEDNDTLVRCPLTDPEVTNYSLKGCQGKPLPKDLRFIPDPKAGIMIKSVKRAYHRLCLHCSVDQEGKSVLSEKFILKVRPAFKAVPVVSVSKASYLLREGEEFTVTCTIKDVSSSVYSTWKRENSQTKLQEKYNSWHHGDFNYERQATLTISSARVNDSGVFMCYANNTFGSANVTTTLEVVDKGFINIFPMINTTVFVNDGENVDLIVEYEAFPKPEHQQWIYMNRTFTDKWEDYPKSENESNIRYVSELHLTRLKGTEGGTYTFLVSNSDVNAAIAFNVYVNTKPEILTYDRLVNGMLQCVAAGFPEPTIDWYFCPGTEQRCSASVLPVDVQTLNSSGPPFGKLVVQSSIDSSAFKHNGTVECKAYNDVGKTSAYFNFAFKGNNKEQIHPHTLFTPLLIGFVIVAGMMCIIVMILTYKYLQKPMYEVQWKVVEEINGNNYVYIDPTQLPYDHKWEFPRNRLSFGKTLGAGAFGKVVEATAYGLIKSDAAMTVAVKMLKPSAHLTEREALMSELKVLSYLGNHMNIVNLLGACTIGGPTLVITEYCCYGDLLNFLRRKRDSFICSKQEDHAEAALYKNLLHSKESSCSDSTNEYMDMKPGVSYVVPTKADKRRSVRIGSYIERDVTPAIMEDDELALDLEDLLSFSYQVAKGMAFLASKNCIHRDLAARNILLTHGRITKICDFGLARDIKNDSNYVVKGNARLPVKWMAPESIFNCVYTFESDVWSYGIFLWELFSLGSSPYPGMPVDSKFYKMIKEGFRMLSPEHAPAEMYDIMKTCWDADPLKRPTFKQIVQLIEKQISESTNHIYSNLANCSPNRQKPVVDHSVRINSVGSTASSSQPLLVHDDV

[5] = target: Hepatocyte growth factor receptor (Homo sapiens, UniProt P08581); assay: Inhibition of wild-type human partial length MET (D1010 to S1367 residues) expressed in bacterial expression system using poly [Glu, Try] 4:1 as substrate in presence of [gamma-33P]ATP; method in brief: as §1
Sequence of Hepatocyte growth factor receptor (P08581 whole entry, the tested form may be a part): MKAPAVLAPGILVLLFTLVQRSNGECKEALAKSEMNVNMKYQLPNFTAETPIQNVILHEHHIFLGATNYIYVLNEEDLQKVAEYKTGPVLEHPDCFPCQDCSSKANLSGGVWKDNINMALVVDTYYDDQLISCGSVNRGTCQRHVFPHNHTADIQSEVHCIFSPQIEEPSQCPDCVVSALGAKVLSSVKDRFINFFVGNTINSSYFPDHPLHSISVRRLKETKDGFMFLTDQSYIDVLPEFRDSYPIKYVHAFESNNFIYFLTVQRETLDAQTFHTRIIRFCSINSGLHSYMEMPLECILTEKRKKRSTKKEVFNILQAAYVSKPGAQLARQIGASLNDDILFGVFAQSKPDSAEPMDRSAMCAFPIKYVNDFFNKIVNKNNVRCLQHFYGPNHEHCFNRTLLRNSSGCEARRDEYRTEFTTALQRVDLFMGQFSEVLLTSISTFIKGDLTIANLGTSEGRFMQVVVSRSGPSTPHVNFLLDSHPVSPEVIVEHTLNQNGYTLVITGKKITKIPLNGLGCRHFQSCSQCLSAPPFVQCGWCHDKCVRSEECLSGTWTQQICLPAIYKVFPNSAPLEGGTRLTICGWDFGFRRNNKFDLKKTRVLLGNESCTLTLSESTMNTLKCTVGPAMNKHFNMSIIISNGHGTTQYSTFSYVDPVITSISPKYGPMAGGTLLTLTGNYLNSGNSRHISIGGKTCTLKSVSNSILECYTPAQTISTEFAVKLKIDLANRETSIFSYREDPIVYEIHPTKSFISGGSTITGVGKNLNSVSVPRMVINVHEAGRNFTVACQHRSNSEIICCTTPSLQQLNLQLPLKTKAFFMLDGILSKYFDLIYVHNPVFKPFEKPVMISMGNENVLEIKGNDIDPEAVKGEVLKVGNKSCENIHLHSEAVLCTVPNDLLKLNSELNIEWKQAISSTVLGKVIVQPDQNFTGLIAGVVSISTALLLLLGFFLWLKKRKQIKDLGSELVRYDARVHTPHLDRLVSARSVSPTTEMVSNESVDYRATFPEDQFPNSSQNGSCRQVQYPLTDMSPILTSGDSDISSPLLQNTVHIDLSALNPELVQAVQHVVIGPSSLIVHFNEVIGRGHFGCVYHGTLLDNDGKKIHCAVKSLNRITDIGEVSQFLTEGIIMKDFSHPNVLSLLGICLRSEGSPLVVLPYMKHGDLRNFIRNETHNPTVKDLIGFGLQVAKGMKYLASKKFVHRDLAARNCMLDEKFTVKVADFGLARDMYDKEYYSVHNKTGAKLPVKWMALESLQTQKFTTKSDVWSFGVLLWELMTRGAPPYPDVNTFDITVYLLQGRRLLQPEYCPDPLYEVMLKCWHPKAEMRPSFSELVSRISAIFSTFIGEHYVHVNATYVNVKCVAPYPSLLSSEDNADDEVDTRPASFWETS

[6] = target: Proto-oncogene tyrosine-protein kinase Src (Homo sapiens, UniProt P12931); assay: Inhibition of wild-type human partial length SRC (L240 to L536 residues) expressed in bacterial expression system using poly [Glu, Try] 4:1 as substrate in presence of [gamma-33P]ATP
Sequence of Proto-oncogene tyrosine-protein kinase Src (P12931 2-536 limits assumed): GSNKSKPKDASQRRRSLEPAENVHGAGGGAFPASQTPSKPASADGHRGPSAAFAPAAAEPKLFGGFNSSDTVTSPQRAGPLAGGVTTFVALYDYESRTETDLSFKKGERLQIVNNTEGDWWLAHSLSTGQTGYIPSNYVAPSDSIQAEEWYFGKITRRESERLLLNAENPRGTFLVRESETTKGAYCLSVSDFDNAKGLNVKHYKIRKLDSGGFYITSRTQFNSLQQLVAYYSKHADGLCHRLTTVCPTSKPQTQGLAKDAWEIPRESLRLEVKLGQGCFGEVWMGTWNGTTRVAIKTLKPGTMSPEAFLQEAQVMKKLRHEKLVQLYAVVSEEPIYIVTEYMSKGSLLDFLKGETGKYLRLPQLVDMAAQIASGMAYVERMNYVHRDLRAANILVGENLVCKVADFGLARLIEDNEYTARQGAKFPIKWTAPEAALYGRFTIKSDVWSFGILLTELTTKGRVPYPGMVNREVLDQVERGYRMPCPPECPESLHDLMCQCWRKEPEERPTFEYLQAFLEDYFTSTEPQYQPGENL

[7] = target: Vascular endothelial growth factor receptor 2 (Homo sapiens, UniProt P35968); assay: Inhibition of wild-type human partial length VEGFR2 (R787 to P1253 residues) expressed in mammalian expression system using poly [Glu, Try] 4:1 as substrate in presence of [gamma-33P]ATP
Sequence of Vascular endothelial growth factor receptor 2 (P35968 whole entry, the tested form may be a part): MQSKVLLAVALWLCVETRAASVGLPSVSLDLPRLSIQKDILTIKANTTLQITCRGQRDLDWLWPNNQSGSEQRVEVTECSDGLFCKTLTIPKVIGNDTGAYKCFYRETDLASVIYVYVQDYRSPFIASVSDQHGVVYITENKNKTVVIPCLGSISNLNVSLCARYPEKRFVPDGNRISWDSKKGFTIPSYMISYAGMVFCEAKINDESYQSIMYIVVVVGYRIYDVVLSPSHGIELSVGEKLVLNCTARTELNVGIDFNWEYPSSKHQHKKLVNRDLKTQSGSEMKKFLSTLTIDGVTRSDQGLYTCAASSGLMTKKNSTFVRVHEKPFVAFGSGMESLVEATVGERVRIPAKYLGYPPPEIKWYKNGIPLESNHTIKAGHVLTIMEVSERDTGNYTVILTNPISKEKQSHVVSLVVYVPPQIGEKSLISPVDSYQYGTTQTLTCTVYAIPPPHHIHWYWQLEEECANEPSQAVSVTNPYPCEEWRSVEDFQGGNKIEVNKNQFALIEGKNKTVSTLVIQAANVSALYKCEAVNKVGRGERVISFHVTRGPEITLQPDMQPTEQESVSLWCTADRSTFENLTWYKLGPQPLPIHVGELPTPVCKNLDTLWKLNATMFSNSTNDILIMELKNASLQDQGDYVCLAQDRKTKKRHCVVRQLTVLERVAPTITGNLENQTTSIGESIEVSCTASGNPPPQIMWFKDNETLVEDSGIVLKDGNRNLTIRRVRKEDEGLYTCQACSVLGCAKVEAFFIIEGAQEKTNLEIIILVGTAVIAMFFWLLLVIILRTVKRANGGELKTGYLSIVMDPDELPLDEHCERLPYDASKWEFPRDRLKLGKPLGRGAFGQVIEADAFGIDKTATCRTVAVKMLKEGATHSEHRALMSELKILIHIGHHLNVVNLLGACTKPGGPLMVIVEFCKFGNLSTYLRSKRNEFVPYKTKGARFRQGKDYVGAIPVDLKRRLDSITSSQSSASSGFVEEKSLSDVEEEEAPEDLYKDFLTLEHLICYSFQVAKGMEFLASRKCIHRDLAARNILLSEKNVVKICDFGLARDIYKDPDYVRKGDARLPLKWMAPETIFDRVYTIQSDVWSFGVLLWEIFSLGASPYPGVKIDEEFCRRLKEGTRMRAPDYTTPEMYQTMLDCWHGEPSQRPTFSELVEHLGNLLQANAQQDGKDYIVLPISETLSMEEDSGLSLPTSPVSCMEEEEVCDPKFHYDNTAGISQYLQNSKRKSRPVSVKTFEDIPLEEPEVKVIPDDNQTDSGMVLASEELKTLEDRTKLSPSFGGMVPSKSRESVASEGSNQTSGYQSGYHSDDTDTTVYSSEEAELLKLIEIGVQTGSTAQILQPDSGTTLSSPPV

[8] = target: Serine/threonine-protein kinase mTOR (Homo sapiens, UniProt P42345); assay: Inhibition of wild-type human partial length MTOR (L1382 to W2549 residues) expressed in mammalian expression system using poly [Glu, Try] 4:1 as substrate in presence of [gamma-33P]ATP; method in brief: as §1
[9] = target: T2, Tyrosine-protein kinase receptor TYRO3 (Homo sapiens, UniProt Q06418); assay: Inhibition of wild-type human partial length TYRO3 (S497 to T814 residues) expressed in bacterial expression system using poly [Glu, Try] 4:1 as substrate in presence of [gamma-33P]ATP; method in brief: as §1
T2 sequence (Q06418 whole entry): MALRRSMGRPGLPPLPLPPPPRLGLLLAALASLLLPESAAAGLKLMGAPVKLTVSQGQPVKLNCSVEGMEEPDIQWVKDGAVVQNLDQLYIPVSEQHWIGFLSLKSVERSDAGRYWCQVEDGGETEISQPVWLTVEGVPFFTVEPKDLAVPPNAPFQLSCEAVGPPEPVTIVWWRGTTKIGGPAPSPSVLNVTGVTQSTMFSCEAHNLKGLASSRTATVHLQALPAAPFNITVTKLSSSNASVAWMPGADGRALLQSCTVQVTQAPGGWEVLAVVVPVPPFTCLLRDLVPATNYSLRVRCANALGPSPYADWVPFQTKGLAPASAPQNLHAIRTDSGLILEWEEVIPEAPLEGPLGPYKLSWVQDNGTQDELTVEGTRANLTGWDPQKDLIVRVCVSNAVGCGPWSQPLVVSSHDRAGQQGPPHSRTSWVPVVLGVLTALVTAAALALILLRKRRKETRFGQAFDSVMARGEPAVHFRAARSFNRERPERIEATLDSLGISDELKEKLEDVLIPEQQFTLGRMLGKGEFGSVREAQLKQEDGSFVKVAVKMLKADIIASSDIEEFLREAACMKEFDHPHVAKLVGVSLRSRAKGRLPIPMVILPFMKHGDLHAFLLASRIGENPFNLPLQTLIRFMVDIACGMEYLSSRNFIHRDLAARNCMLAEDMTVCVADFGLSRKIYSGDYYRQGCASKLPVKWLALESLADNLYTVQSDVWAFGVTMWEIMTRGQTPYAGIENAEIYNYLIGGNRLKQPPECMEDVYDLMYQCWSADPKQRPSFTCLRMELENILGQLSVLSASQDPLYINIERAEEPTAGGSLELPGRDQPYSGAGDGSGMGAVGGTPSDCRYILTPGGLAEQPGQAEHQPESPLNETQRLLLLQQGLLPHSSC

Compound	Activity [1]	also measured
CNc1ncc2c(-c3ccc(N4CCNCC4)nc3)nn(Cc3cn(C4CCCCC4O)nn3)c2n1 (stereo unspecified)	inactive	–
CNc1ncc2c(-c3ccc(N4CCNCC4)nc3)nn(Cc3cn(-c4ccc(OC)cc4)nn3)c2n1	inactive	–
CNc1ncc2c(-c3ccc(N4CCNCC4)nc3)nn(Cc3cn(C4CCCC4O)nn3)c2n1 (stereo unspecified)	inactive	–
CNc1ncc2c(-c3cnc4[nH]ccc4c3)nn(Cc3cn(Cc4ccccc4)nn3)c2n1	inactive	–
CNc1ncc2c(-c3ccc(N4CCNCC4)nc3)nn(Cc3cn(-c4ccccc4)nn3)c2n1	inactive	–
CNc1ncc2c(-c3ccc(N4CCNCC4)nc3)nn(Cc3cn(-c4ccc(Cl)cc4)nn3)c2n1	inactive	–
CNc1ncc2c(-c3ccc(N4CCNCC4)nc3)nn(Cc3cn(Cc4ccccc4)nn3)c2n1	Active	IC50 [2]: > 10 µM; IC50 [3]: 1.8 µM; IC50 [4]: > 10 µM; IC50 [5]: > 10 µM; IC50 [6]: 1 µM; IC50 [7]: > 10 µM; IC50 [8]: > 10 µM; IC50 [9]: > 10 µM
CNc1ccc(-c2nn(Cc3cn(Cc4ccccc4)nn3)c3nc(NC)ncc23)cn1	inactive	–

Reference: ChEMBL document CHEMBL4184298, “Development of Potent Inhibitors of Receptor Tyrosine Kinases by Ligand-Based Drug Design and Target-Biased Phenotypic Screening” (J Med Chem, 2018)
